Results: ChEMBL document CHEMBL1154046, “Synthesis of some urea and thiourea derivatives of 3-phenyl/ethyl-2-thioxo-2,3-dihydrothiazolo[4,5-d]pyrimidine and their antagonistic effects on haloperidol-induced catalepsy and oxidative stress in mice” (2009)

Tests used:
Mus musculus [1] = test: Inhibition of haloperidol-induced catalepsy in Swiss albino mouse assessed as time elapsed until release of forepaw from bar at 100 mg/kg, […] 30 min prior to haloperidol challenge measured after 120 mins by bar test; assay type: functional; conditions: route intraperitoneal, in the assay text read “ip” for “po”
How it was run: (§1)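 Adult male pathogen-free Swiss albino mice (18–25 g), n = 5 per group, each used once. Compounds at 100 mg/kg i.p. were given as a suspension in 0.5% gum acacia 30 min before haloperidol 5 mg/kg i.p. Forepaws were placed on a horizontal bar 9 cm high, and descent time was recorded every 30 min for 3 h. Testing ran at 23 ± 1 °C under 20 lux. Values are mean ± S.E.M.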

Mus musculus [2] = test: Inhibition of haloperidol-induced catalepsy in Swiss albino mouse assessed as time elapsed until release of forepaw from bar at 100 mg/kg, […] 30 min prior to haloperidol challenge measured after 60 mins by bar test; assay type: functional; conditions: route intraperitoneal, in the assay text read “ip” for “po”; how it was run: as §1
Brain [3] = test: Antioxidant activity in haloperidol-stimulated Swiss albino mouse brain assessed as oxidized glutathione peroxidase level per g of protein (Rvb= 0.765+/- 0.13 U); assay type: functional
Brain [4] = test: Antioxidant activity against lipid peroxidation in haloperidol-stimulated Swiss albino mouse brain assessed as malonaldehyde level per mg of protein by lipid peroxidation assay (Rvb= 5.521 +/- 0.23 nmol); assay type: functional, tissue-based
How it was run: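 Compound was given 30 min before haloperidol 5 mg/kg i.p. Brain was homogenized in 50 mM Tris-HCl pH 7.4. Homogenate was mixed with SDS, acetic acid and 0.8% TBA, heated 1 h at 95 °C, and extracted into n-butanol/pyridine (15:1). Upper-layer A532 was converted to MDA using ε 1.56 × 10⁵, and protein was measured by Lowry. Results are nmol MDA/mg protein, n = 5.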

Mus musculus [5] = test: Inhibition of haloperidol-induced catalepsy in Swiss albino mouse at 100 mg/kg, […] 30 min prior to haloperidol challenge by bar test relative to haloperidol control; assay type: functional; conditions: route intraperitoneal, in the assay text read “ip” for “po”
How it was run: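 Mice received compound at 100 mg/kg i.p. (in 0.5% gum acacia) 30 min before haloperidol 5 mg/kg i.p., n = 5. The bar test was run every 30 min over 3 h, and descent times were summed as CDT [3 h]. Haloperidol CDT minus vehicle CDT was set as 100% catalepsy, and % inhibition was calculated against it.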

Mus musculus [6] = test: Inhibition of haloperidol-induced catalepsy in Swiss albino mouse assessed as time elapsed until release of forepaw from bar at 100 mg/kg, […] 30 min prior to haloperidol challenge measured after 150 mins by bar test; assay type: functional; conditions: route intraperitoneal, in the assay text read “ip” for “po”; how it was run: as §1
Brain [7] = test: Antioxidant activity in haloperidol-stimulated Swiss albino mouse brain assessed as superoxide dismutase level per mg of protein (Rvb= 0.941+/- 0.15 U); assay type: functional
Mus musculus [8] = test: Inhibition of haloperidol-induced catalepsy in Swiss albino mouse assessed as time elapsed until release of forepaw from bar at 100 mg/kg, […] 30 min prior to haloperidol challenge measured after 30 mins by bar test; assay type: functional; conditions: route intraperitoneal, in the assay text read “ip” for “po”; how it was run: as §1
Mus musculus [9] = test: Inhibition of haloperidol-induced catalepsy in Swiss albino mouse assessed as time elapsed until release of forepaw from bar at 100 mg/kg, […] 30 min prior to haloperidol challenge measured after 180 mins by bar test; assay type: functional; conditions: route intraperitoneal, in the assay text read “ip” for “po”; how it was run: as §1
Mus musculus [10] = test: Inhibition of haloperidol-induced catalepsy in Swiss albino mouse assessed as time elapsed until release of forepaw from bar at 100 mg/kg, […] 30 min prior to haloperidol challenge measured after 90 mins by bar test; assay type: functional; conditions: route intraperitoneal, in the assay text read “ip” for “po”; how it was run: as §1
Brain [11] = test: Antioxidant activity against GSH in haloperidol-stimulated Swiss albino mouse brain assessed as reduced glutathione level per gm of tissue (Rvb= 6.753 +/- 0.15 ug); assay type: functional

Structure (SMILES)	catalepsy descent time (Mus musculus [1])	Catalepsy time (forepaw descent time) (Mus musculus [2])	Activity (Brain [3])	Activity (Brain [4])	inhibition (INH) (Mus musculus [5])	Time to forepaw release from bar (Mus musculus [6])	Activity (Brain [7])	descent time (Mus musculus [8])	Catalepsy duration (time to release forepaw from bar) (Mus musculus [9])	catalepsy descent time (Mus musculus [10])	Activity (Brain [11])
COc1ccccc1NC(=S)Nc1ncnc2c1sc(=S)n2-c1ccccc1	1.8 min	0.733 min	1.6 U	2.75 nmol	28.5%	1.87 min	2.35 U	0.417 min	1.82 min	1.3 min	14.2 µg
CCn1c(=S)sc2c(NC(=S)Nc3ccccc3OC)ncnc21	1.25 min	0.25 min	1.331 U	3.12 nmol	23.7%	1.62 min	1.866 U	0.3 min	2.4 min	0.883 min	11.672 µg
CCn1c(=S)sc2c(NC(=O)Nc3ccccc3OC)ncnc21	1.5 min	0.517 min	1.54 U	2.81 nmol	29.3%	2.25 min	1.81 U	0.583 min	2.62 min	0.667 min	14 µg
COc1ccccc1NC(=O)Nc1ncnc2c1sc(=S)n2-c1ccccc1	1.48 min	0.817 min	1.134 U	3.2 nmol	23.4%	1.38 min	1.992 U	0.433 min	1.57 min	0.95 min	14.362 µg
